Measured values reported in ChEMBL document CHEMBL5724801, “EUbOPEN Chemogenomics Library - Multiplex” (2024).
“And” between values parts separate entries of the source, which are not always exact repeats. Identical values can stand only once.

Tested on: HEK-293T
Assay: Multiplex assay against HEK293T
Format: toxicity, cell-based
Conditions: human
Method in brief: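 Cells stained live at seeding with Hoechst33342, BioTracker Green Microtubule Cytoskeleton Dye, MitoTracker Red and Annexin V Alexa Fluor 680 were imaged on a CQ1 microscope at 37°C and 5% CO2 after compound addition. Their classification by CellPathfinder machine-learning gating ran from Hoechst high-intensity objects versus normal cells, to healthy, pyknosed or fragmented nuclei among normal cells, to mitotic or apoptotic among pyknosed cells. Tubulin, mitochondrial-mass and membrane-permeability phenotypes are per cents of healthy-nucleus cells.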

[1] = 12 h, 1 µM, compound concentration 1 uM
[2] = 12 h, 10 µM, compound concentration 10 uM
[3] = 24 h, 1 µM, compound concentration 1 uM
[4] = 24 h, 10 µM, compound concentration 10 uM
[5] = 48 h, 1 µM, compound concentration 1 uM
[6] = 48 h, 10 µM, compound concentration 10 uM

O=c1nc2[nH]c3ccccc3nc-2c(=O)[nH]1 [ALLOXAZINE]
Population Apoptotic (%) [1]: 27% and 44% | Population Fragmented Nuclei (%) [1]: 8% and 4% | Population Healthy Nuclei (%) [1]: 77% and 79% | Population Hoechst High Intensity Objects (%) [1]: 8% and 7% | Population Membrane Permeable-Phenotype (%) [1]: 0% | Population Mitochondria Different-Phenotype (%) [1]: 44% and 66% | Population Mitotic Cells (%) [1]: 72% and 55% | Population Normal (%) [1]: 91% and 92% | Population Pyknosed Nuclei (%) [1]: 13% and 15% | Population Tubulin-Different-Phenotype (%) [1]: 33% and 25% | Total Cell Count [1]: 377 and 345 | Population Apoptotic (%) [2]: 40% and 60% | Population Fragmented Nuclei (%) [2]: 10% and 8% | Population Healthy Nuclei (%) [2]: 71% and 70% | Population Hoechst High Intensity Objects (%) [2]: 5% and 15% | Population Membrane Permeable-Phenotype (%) [2]: 0% | Population Mitochondria Different-Phenotype (%) [2]: 53% and 67% | Population Mitotic Cells (%) [2]: 59% and 40% | Population Normal (%) [2]: 94% and 84% | Population Pyknosed Nuclei (%) [2]: 18% and 20% | Population Tubulin-Different-Phenotype (%) [2]: 31% and 20% | Total Cell Count [2]: 362 and 323 | Population Apoptotic (%) [3]: 22% and 33% | Population Fragmented Nuclei (%) [3]: 10% and 7% | Population Healthy Nuclei (%) [3]: 76% and 83% | Population Hoechst High Intensity Objects (%) [3]: 4% and 7% | Population Membrane Permeable-Phenotype (%) [3]: 0% | Population Mitochondria Different-Phenotype (%) [3]: 24% and 41% | Population Mitotic Cells (%) [3]: 77% and 66% | Population Normal (%) [3]: 95% and 92% | Population Pyknosed Nuclei (%) [3]: 12% and 8% | Population Tubulin-Different-Phenotype (%) [3]: 19% and 12% | Total Cell Count [3]: 504 and 391 | Population Apoptotic (%) [4]: 27% and 50% | Population Fragmented Nuclei (%) [4]: 9% | Population Healthy Nuclei (%) [4]: 77% and 72% | Population Hoechst High Intensity Objects (%) [4]: 6% and 15% | Population Membrane Permeable-Phenotype (%) [4]: 0% | Population Mitochondria Different-Phenotype (%) [4]: 34% and 48% | Population Mitotic Cells (%) [4]: 72% and 50% | Population Normal (%) [4]: 93% and 84% | Population Pyknosed Nuclei (%) [4]: 12% and 17% | Population Tubulin-Different-Phenotype (%) [4]: 21% and 16% | Total Cell Count [4]: 491 and 371 | Population Apoptotic (%) [5]: 32% and 27% | Population Fragmented Nuclei (%) [5]: 14% and 11% | Population Healthy Nuclei (%) [5]: 77% and 82% | Population Hoechst High Intensity Objects (%) [5]: 3% and 4% | Population Membrane Permeable-Phenotype (%) [5]: 1% and 0% | Population Mitochondria Different-Phenotype (%) [5]: 18% and 26% | Population Mitotic Cells (%) [5]: 67% and 72% | Population Normal (%) [5]: 96% and 95% | Population Pyknosed Nuclei (%) [5]: 8% and 6% | Population Tubulin-Different-Phenotype (%) [5]: 13% and 12% | Total Cell Count [5]: 773 and 636 | Population Apoptotic (%) [6]: 29% and 48% | Population Fragmented Nuclei (%) [6]: 15% and 14% | Population Healthy Nuclei (%) [6]: 76% and 78% | Population Hoechst High Intensity Objects (%) [6]: 3% and 4% | Population Membrane Permeable-Phenotype (%) [6]: 0% | Population Mitochondria Different-Phenotype (%) [6]: 17% and 28% | Population Mitotic Cells (%) [6]: 70% and 51% | Population Normal (%) [6]: 96% and 95% | Population Pyknosed Nuclei (%) [6]: 7% and 6% | Population Tubulin-Different-Phenotype (%) [6]: 11% and 14% | Total Cell Count [6]: 700 and 531

Cc1cc(=O)n(C)c2cc(N3C(=O)CC[C@H](NS(=O)(=O)CC(C)C)[C@H]3c3ccc(Cl)cc3)ccc12
Population Apoptotic (%) [1]: 43% and 63% | Population Fragmented Nuclei (%) [1]: 7% and 6% | Population Healthy Nuclei (%) [1]: 83% and 78% | Population Hoechst High Intensity Objects (%) [1]: 8% and 6% | Population Membrane Permeable-Phenotype (%) [1]: 0% | Population Mitochondria Different-Phenotype (%) [1]: 41% and 53% | Population Mitotic Cells (%) [1]: 56% and 36% | Population Normal (%) [1]: 91% and 93% | Population Pyknosed Nuclei (%) [1]: 8% and 14% | Population Tubulin-Different-Phenotype (%) [1]: 32% and 14% | Total Cell Count [1]: 454 and 265 | Population Apoptotic (%) [2]: 47% and 50% | Population Fragmented Nuclei (%) [2]: 4% and 6% | Population Healthy Nuclei (%) [2]: 70% and 66% | Population Hoechst High Intensity Objects (%) [2]: 11% and 16% | Population Membrane Permeable-Phenotype (%) [2]: 0% | Population Mitochondria Different-Phenotype (%) [2]: 75% and 86% | Population Mitotic Cells (%) [2]: 52% and 49% | Population Normal (%) [2]: 88% and 83% | Population Pyknosed Nuclei (%) [2]: 24% and 27% | Population Tubulin-Different-Phenotype (%) [2]: 81% and 66% | Total Cell Count [2]: 368 and 331 | Population Apoptotic (%) [3]: 33% and 36% | Population Fragmented Nuclei (%) [3]: 9% and 4% | Population Healthy Nuclei (%) [3]: 81% and 82% | Population Hoechst High Intensity Objects (%) [3]: 4% and 5% | Population Membrane Permeable-Phenotype (%) [3]: 0% and 1% | Population Mitochondria Different-Phenotype (%) [3]: 25% and 42% | Population Mitotic Cells (%) [3]: 66% and 63% | Population Normal (%) [3]: 95% and 94% | Population Pyknosed Nuclei (%) [3]: 9% and 13% | Population Tubulin-Different-Phenotype (%) [3]: 19% and 17% | Total Cell Count [3]: 646 and 327 | Population Apoptotic (%) [4]: 34% and 76% | Population Fragmented Nuclei (%) [4]: 7% and 8% | Population Healthy Nuclei (%) [4]: 72% and 67% | Population Hoechst High Intensity Objects (%) [4]: 9% and 22% | Population Membrane Permeable-Phenotype (%) [4]: 0% | Population Mitochondria Different-Phenotype (%) [4]: 67% and 85% | Population Mitotic Cells (%) [4]: 65% and 23% | Population Normal (%) [4]: 90% and 77% | Population Pyknosed Nuclei (%) [4]: 19% and 23% | Population Tubulin-Different-Phenotype (%) [4]: 67% and 71% | Total Cell Count [4]: 419 and 328 | Population Apoptotic (%) [5]: 25% and 31% | Population Fragmented Nuclei (%) [5]: 14% and 11% | Population Healthy Nuclei (%) [5]: 78% and 79% | Population Hoechst High Intensity Objects (%) [5]: 3% and 7% | Population Membrane Permeable-Phenotype (%) [5]: 0% | Population Mitochondria Different-Phenotype (%) [5]: 17% and 20% | Population Mitotic Cells (%) [5]: 74% and 68% | Population Normal (%) [5]: 96% and 92% | Population Pyknosed Nuclei (%) [5]: 6% and 9% | Population Tubulin-Different-Phenotype (%) [5]: 15% and 17% | Total Cell Count [5]: 985 and 454 | Population Apoptotic (%) [6]: 56% and 66% | Population Fragmented Nuclei (%) [6]: 12% | Population Healthy Nuclei (%) [6]: 77% and 67% | Population Hoechst High Intensity Objects (%) [6]: 10% and 19% | Population Membrane Permeable-Phenotype (%) [6]: 1% and 0% | Population Mitochondria Different-Phenotype (%) [6]: 67% and 76% | Population Mitotic Cells (%) [6]: 43% and 33% | Population Normal (%) [6]: 89% and 80% | Population Pyknosed Nuclei (%) [6]: 10% and 19% | Population Tubulin-Different-Phenotype (%) [6]: 58% and 56% | Total Cell Count [6]: 548 and 371
